Assay results reported in ChEMBL document CHEMBL4270526, “A novel NAE/UAE dual inhibitor LP0040 blocks neddylation and ubiquitination leading to growth inhibition and apoptosis of cancer cells” (Eur J Med Chem, 2018).
Active and inactive are the calls of the source. The calls are words filed in the database; no cut-off is given here.

Legend:
K562 = assay: Antiproliferative activity against human K562 cells after 48 hrs by CCK8 assay; format: functional, cell-based; conditions: K562, 48 h
In short: (§1)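 Cells seeded at 6 × 10^3 cells/well and left 12 h at 37 °C, 5% CO2. Medium then replaced with serial compound dilutions, bortezomib as positive control. After 48 h, CCK-8 added for 4 h and absorbance read at 450 nm. Three repeats; IC50 from normalized nonlinear regression of inhibition curves.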

HCT-116 = assay: Antiproliferative activity against human HCT116 cells after 48 hrs by CCK8 assay; format: functional, cell-based; conditions: HCT-116, 48 h; in short: as §1
BXPC-3 = assay: Antiproliferative activity against human BxPC3 cells after 48 hrs by CCK8 assay; format: functional, cell-based; conditions: BXPC-3, 48 h; in short: as §1
[1] = Hemolytic activity against rabbit erythrocytes assessed as hemolysis at 100 uM measured after 1 hr; format: ADME, cell-based, Oryctolagus cuniculus, Erythrocyte; conditions: read-out: Activity
In short: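 Rabbit erythrocytes pelleted at 3000 rpm for 10 min, washed twice and resuspended in PBS. Mixed 1:1 with 200 μM compound solution in PBS, 1 h at 37 °C. PBS served as 0% and 1% Triton X-100 as 100% hemolysis. After centrifugation, supernatant hemoglobin read at 540 nm; % hemolysis calculated relative to the Triton and PBS controls.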

[2] = Antiproliferative activity against HUVEC after 48 hrs by CCK8 assay; format: cell-based; conditions: human, read-out: LC50
[3] = Selectivity index, ratio of IC50 for HEK293T cells to IC50 for human AGS cells; format: toxicity; conditions: HEK293T cells versus AGS cells, read-out: Ratio IC50
[4] = Selectivity index, ratio of IC50 for human LO2 cells to IC50 for human AGS cells; format: toxicity; conditions: LO2 cells versus AGS cells, read-out: Ratio IC50
[5] = biological target: T1, NEDD8 activating enzyme (Homo sapiens) (UniProt Q8TBC4+Q13564); assay: Inhibition of recombinant human NAE assessed as reduction in Ubc12-NEDD8 conjugation level pretreated for 10 mins followed by Mg2+ and ATP addition measured after 60 mins by Western blot analysis; format: protein-complex assay
In short: (§2)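 Cell-free assay with recombinant human NAE 2.5 µM, NEDD8 250 µM and E2 Ubc12 50 µM (stock concentrations) plus inhibitor, preincubated 10 min at 37 °C. Reaction started with 10 mM Mg2+/ATP (stock), run 60 min at 37 °C, quenched with EDTA. Non-reducing 15% SDS-PAGE, Ubc12-NEDD8 thioester detected by western blot. No-ATP negative control.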

[6] = biological target: T1, NEDD8 activating enzyme (Homo sapiens); assay: Inhibition of NAE-mediated CRL neddylation in human AGS cells assessed as increase in CDT1 level up to 10 uM after 24 hrs by Western blot analysis; format: cell-based
In short: (§3)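 AGS cells given 2, 4, 6, 8 or 10 μM compound or 0.1% DMSO for 24 h, washed in ice-cold PBS and lysed in RIPA on ice. Equal protein loads run by SDS-PAGE: non-reducing for NEDD8/SUMO/Ub conjugates, reducing for p27, NRF2, CDT1 and cleaved caspase-3. Blotted to PVDF with primary antibody overnight at 4 °C and HRP secondary, ECL detection, densitometry. Three repeats.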

[7] = biological target: T1, NEDD8 activating enzyme (Homo sapiens); assay: Inhibition of NAE-mediated CRL neddylation in human AGS cells assessed as increase in NRF2 level up to 10 uM after 24 hrs by Western blot analysis; format: cell-based; in short: as §3
[8] = biological target: Protein kinase C alpha type (Homo sapiens) (UniProt P17252); assay: Inhibition of PKCalpha (unknown origin) at 30 uM relative to control
[9] = biological target: Aurora kinase A (Homo sapiens) (UniProt O14965); assay: Inhibition of AurA (unknown origin) at 30 uM relative to control
Sequence of Aurora kinase A (Homo sapiens) (O14965 whole entry): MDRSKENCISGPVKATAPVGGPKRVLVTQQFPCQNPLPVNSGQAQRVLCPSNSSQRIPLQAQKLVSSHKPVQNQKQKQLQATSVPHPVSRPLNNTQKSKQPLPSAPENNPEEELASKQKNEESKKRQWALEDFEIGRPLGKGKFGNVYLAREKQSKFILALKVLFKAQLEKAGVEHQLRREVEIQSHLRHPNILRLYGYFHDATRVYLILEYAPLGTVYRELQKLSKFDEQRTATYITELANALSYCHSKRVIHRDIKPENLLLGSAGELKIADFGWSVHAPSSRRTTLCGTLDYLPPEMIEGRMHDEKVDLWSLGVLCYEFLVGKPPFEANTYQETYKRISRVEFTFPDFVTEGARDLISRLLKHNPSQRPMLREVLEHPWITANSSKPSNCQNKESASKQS

[10] = biological target: Serine/threonine-protein kinase B-raf (Homo sapiens) (UniProt P15056); assay: Inhibition of B-raf (unknown origin) at 30 uM relative to control
Sequence of Serine/threonine-protein kinase B-raf (Homo sapiens) (P15056 whole entry): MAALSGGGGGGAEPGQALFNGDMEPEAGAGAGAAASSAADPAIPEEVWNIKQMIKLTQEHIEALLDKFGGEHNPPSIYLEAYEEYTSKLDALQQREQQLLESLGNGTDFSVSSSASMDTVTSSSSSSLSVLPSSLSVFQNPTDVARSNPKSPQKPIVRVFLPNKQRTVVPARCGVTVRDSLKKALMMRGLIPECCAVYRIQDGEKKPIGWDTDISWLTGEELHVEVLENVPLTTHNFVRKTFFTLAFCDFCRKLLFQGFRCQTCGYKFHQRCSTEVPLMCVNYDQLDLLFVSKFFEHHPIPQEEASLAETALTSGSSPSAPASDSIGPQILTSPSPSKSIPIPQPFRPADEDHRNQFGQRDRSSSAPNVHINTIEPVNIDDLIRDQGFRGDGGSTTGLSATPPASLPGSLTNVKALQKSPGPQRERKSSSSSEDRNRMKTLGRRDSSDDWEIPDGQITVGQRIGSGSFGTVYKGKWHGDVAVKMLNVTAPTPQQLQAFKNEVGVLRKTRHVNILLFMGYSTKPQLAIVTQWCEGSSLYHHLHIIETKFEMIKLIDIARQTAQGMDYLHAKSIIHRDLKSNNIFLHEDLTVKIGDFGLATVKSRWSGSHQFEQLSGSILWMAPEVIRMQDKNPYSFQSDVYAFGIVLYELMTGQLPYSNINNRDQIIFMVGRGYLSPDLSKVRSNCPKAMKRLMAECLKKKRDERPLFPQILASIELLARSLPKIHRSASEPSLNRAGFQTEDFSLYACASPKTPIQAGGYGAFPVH

[11] = biological target: Cyclin-dependent kinase 1 (Homo sapiens) (UniProt P06493); assay: Inhibition of CDK1 (unknown origin) at 30 uM relative to control
Sequence of Cyclin-dependent kinase 1 (Homo sapiens) (P06493 whole entry, looked up): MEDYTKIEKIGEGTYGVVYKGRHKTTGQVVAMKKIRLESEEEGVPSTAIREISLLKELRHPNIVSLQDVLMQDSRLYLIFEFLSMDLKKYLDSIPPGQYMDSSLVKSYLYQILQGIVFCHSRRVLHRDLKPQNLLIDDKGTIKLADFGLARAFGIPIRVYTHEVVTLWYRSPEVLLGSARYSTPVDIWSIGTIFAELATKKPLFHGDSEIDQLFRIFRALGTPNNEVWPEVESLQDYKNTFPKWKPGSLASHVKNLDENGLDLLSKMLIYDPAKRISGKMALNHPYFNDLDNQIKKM

[12] = biological target: Tyrosine-protein kinase Lck (Homo sapiens) (UniProt P06239); assay: Inhibition of LCK (unknown origin) at 30 uM relative to control
Sequence of Tyrosine-protein kinase Lck (Homo sapiens) (P06239 2-509 limits assumed): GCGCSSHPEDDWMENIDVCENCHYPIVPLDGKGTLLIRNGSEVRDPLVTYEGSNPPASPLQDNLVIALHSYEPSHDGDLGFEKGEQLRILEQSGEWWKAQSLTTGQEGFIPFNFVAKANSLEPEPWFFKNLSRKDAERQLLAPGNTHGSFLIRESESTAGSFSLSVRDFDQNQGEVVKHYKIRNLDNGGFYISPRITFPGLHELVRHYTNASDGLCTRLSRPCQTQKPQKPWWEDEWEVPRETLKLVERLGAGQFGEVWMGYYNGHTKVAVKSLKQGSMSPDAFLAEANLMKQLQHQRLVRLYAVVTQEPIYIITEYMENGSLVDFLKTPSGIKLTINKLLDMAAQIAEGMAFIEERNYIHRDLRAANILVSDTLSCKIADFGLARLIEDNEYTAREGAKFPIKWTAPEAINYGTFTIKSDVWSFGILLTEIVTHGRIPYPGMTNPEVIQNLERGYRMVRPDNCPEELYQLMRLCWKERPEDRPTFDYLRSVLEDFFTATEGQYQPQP

Homo sapiens = species: Homo sapiens; assay: Inhibition of UAE (unknown origin) assessed as reduction in Ubc10-Ub conjugation level up to 10 uM pretreated for 10 mins followed by Mg2+ and ATP addition measured after 60 mins by Western blot analysis
In short: as §2, with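 “UAE” for “recombinant human NAE”, “Ub” for “NEDD8”, “Ubc10” for “Ubc12”, “Ubc10-Ub” for “Ubc12-NEDD8”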

AGS [13] = assay: Induction of apoptosis in human AGS cells assessed as live cells at 4 uM after 36 hrs by Annexin-V-FITC/propidium iodide staining based flow cytometry (reference value: 92.84%); format: functional
AGS [14] = assay: Induction of apoptosis in human AGS cells assessed as late apoptotic cells at 4 uM after 36 hrs by Annexin-V-FITC/propidium iodide staining based flow cytometry (reference value: 1.71%); format: functional
AGS [15] = assay: Induction of apoptosis in human AGS cells assessed as early apoptotic cells at 6 uM after 36 hrs by Annexin-V-FITC/propidium iodide staining based flow cytometry (reference value: 4.44%); format: functional
AGS [16] = assay: Induction of apoptosis in human AGS cells assessed as live cells at 8 uM after 36 hrs by Annexin-V-FITC/propidium iodide staining based flow cytometry (reference value: 92.84%); format: functional
AGS [17] = assay: Induction of apoptosis in human AGS cells assessed as necrotic cells at 8 uM after 36 hrs by Annexin-V-FITC/propidium iodide staining based flow cytometry (reference value: 1.01%); format: functional
AGS [18] = assay: Induction of apoptosis in human AGS cells assessed as necrotic cells at 10 uM after 36 hrs by Annexin-V-FITC/propidium iodide staining based flow cytometry (reference value: 1.01%); format: functional
AGS [19] = assay: Induction of apoptosis in human AGS cells assessed as increase in cleaved caspase-3 level up to 10 uM after 24 hrs by Western blot analysis; format: functional, cell-based; in short: as §3
AGS [20] = assay: Synergistic antiproliferative activity against human AGS cells assessed as combination index constant at 1.25 uM after 48 hrs in presence of 5 nM BTZ by CCK8 assay; format: functional
In short: (§4)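 AGS cells at 6×10^3/well attached for 12 h, then exposed for 48 h to compound, bortezomib, or both at set concentrations. CCK-8 added for 4 h, then OD read at 450 nm. Inhibition rates E used for q = E(combo)/(E1+E2−E1×E2). Triplicate experiments.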

AGS [21] = assay: Synergistic antiproliferative activity against human AGS cells assessed as combination index constant at 1.25 uM after 48 hrs in presence of 7.5 nM BTZ by CCK8 assay; format: functional; in short: as §4
AGS [22] = assay: Synergistic antiproliferative activity against human AGS cells assessed as combination index constant at 1.5 uM after 48 hrs in presence of 7.5 nM BTZ by CCK8 assay; format: functional; in short: as §4
AGS [23] = assay: Synergistic antiproliferative activity against human AGS cells assessed as combination index constant at 1.25 uM after 48 hrs in presence of 10 nM BTZ by CCK8 assay; format: functional; in short: as §4

SMILES: O=c1cc(-c2ccc(-c3ccccc3)cc2)c2ccc(N3CCC(NCCc4ccccc4)CC3)cc2o1
- IC50 (K562): 2450 nM
- IC50 (HCT-116): 1330 nM
- IC50 (BXPC-3): 2800 nM
- hemolysis at 1 h, 100 µM [1]: < 10%
- CC50 at 48 h [2]: 10700 nM
- selectivity ratio [3]: 14 to 18
- selectivity ratio [4]: 14 to 18
- inhibition [5]: Dose-dependent effect
- inhibition [6]: Active
- inhibition [7]: Active
- inhibition [8]: 11.5%
- inhibition [9]: 6.03%
- inhibition [10]: 1.75%
- inhibition [11]: -1.18%
- inhibition [12]: -2.51%
- inhibition (Homo sapiens): Active
- Activity (AGS [13]): 80.7%
- Activity (AGS [14]): 10.51%
- Activity (AGS [15]): 45.91%
- Activity (AGS [16]): 9.88%
- Activity (AGS [17]): 4.71%
- Activity (AGS [18]): 9.14%
- Activity (AGS [19]): Active
- CI (AGS [20]): 4.34
- CI (AGS [21]): 3.1
- CI (AGS [22]): 1.05
- CI (AGS [23]): 1.75
